Source: ChEMBL document CHEMBL1152312, “Neopyrrolomycins with broad spectrum antibacterial activity” (2009)
Converted amounts (≈) assume the structure as drawn. The source made the active and inactive calls. The rule behind the calls is not given here.

How the values were obtained:
[1] = system: Escherichia coli; test: Antibacterial activity against Escherichia coli 25922 by microdilution method; type: functional
How it was run: (§1)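 MIC determined by CLSI broth microdilution; organisms were ATCC strains and clinical isolates.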

[2] = system: Escherichia coli; test: Antibacterial activity against Escherichia coli 1411 by microdilution method; type: functional; how it was run: as §1
[3] = system: Klebsiella pneumoniae; test: Antibacterial activity against Klebsiella pneumoniae 4352 by microdilution method; type: functional; how it was run: as §1
[4] = system: Staphylococcus aureus; test: Antibacterial activity against methicillin-resistant Staphylococcus aureus 43300 by microdilution method; type: functional
How it was run: (§2)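 MIC values from CLSI broth microdilution. Strains came from the ATCC collection and from clinical isolates.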

[5] = system: Staphylococcus aureus; test: Antibacterial activity against methicillin-sensitive Staphylococcus aureus 6538 by microdilution method; type: functional; how it was run: as §2
[6] = system: Staphylococcus aureus; test: Antibacterial activity against methicillin-sensitive Staphylococcus aureus 29213 by microdilution method; type: functional; how it was run: as §2
[7] = system: Pseudomonas aeruginosa; test: Antibacterial activity against Pseudomonas aeruginosa 27853 by microdilution method; type: functional; how it was run: as §1
[8] = system: Streptococcus pneumoniae; test: Antibacterial activity against Streptococcus pneumoniae 49619 by microdilution method; type: functional; how it was run: as §1
[9] = system: Enterococcus faecium; test: Antibacterial activity against vancomycin-resistant Enterococcus faecium 700221 by microdilution method; type: functional; how it was run: as §2
[10] = system: HepG2; test: Cytotoxicity against human HepG2 cells assessed as effect on cell viability at 43 ug/mL after 48 hrs by celltiter glow assay; type: functional, cell-based
How it was run: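 HepG2 grown in MEM with 10% heat-inactivated FBS, 0.10 mM nonessential amino acids, 1 mM pyruvate, 37 °C, 5% CO2. Seeded at 1.25 × 10^5 cells/mL 24 h before treatment. DMSO-dissolved compounds tested over 0.6–128 µg/mL (1% final DMSO) for 48 h. Luminescent CellTiter-Glo viability read-out relative to DMSO control; CC90 taken.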

[11] = system: NHDF; test: Cytotoxicity against NHDF cells after 48 hrs by celltiter glow assay; type: functional; settings: Homo sapiens
How it was run: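 Fibroblasts kept at 37 °C, 5% CO2 in FGM-2 medium, passage ≤16. Seeded at 1.25 × 10^5 cells/mL 24 h before dosing. Compounds dissolved in DMSO, tested 0.6–128 µg/mL at 1% final DMSO for 48 h. Viability by CellTiter-Glo luminescence, expressed as percent of DMSO control.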

[12] = system: Pseudomonas aeruginosa; test: Antibacterial activity against Pseudomonas aeruginosa 1473 by microdilution method; type: functional; how it was run: as §2
[13] = system: Staphylococcus aureus; test: Antibacterial activity against methicillin-resistant Staphylococcus aureus 1137 by microdilution method; type: functional; how it was run: as §2
[14] = system: Staphylococcus aureus; test: Antibacterial activity against methicillin-resistant Staphylococcus aureus 2170 by microdilution method; type: functional; how it was run: as §2
[15] = system: Staphylococcus aureus; test: Antibacterial activity against vancomycin-intermediate Staphylococcus aureus 2012 by microdilution method; type: functional; how it was run: as §2
[16] = system: Staphylococcus aureus; test: Antibacterial activity against vancomycin-intermediate Staphylococcus aureus 2018 by microdilution method; type: functional; how it was run: as §2
[17] = system: Staphylococcus aureus; test: Antibacterial activity against Linezolid, methicillin-resistant Staphylococcus aureus 1725 by microdilution method; type: functional; how it was run: as §2
[18] = system: Staphylococcus aureus; test: Antibacterial activity against Linezolid, methicillin-resistant Staphylococcus aureus 1651 by microdilution method; type: functional; how it was run: as §2
[19] = system: Staphylococcus aureus; test: Antibacterial activity against community-acquired Staphylococcus aureus 2144 by microdilution method; type: functional; how it was run: as §2
[20] = system: Staphylococcus epidermidis; test: Antibacterial activity against methicillin-sensitive Staphylococcus epidermidis 1597 by microdilution method; type: functional; how it was run: as §2
[21] = system: Staphylococcus epidermidis; test: Antibacterial activity against methicillin-resistant Staphylococcus epidermidis 1452 by microdilution method; type: functional; how it was run: as §2
[22] = system: Staphylococcus epidermidis; test: Antibacterial activity against Staphylococcus epidermidis 495 by microdilution method; type: functional; how it was run: as §2
[23] = system: Enterococcus faecalis; test: Antibacterial activity against vancomycin-resistant Enterococcus faecalis 846 by microdilution method; type: functional; how it was run: as §2
[24] = system: Enterococcus faecium; test: Antibacterial activity against vancomycin-sensitive Enterococcus faecium 843 by microdilution method; type: functional; how it was run: as §2
[25] = system: Enterococcus faecium; test: Antibacterial activity against vancomycin-resistant Enterococcus faecium 1254 by microdilution method; type: functional; how it was run: as §2
[26] = system: Streptococcus pneumoniae; test: Antibacterial activity against penicillin-susceptible Streptococcus pneumoniae 866 by microdilution method; type: functional; how it was run: as §2
[27] = system: Streptococcus pneumoniae; test: Antibacterial activity against penicillin-resistant Streptococcus pneumoniae 940 by microdilution method; type: functional; how it was run: as §2
[28] = system: Streptococcus pneumoniae; test: Antibacterial activity against penicillin-resistant Streptococcus pneumoniae 748 by microdilution method; type: functional; how it was run: as §2
[29] = system: Streptococcus pneumoniae; test: Antibacterial activity against quinolone-resistant Streptococcus pneumoniae 376 by microdilution method; type: functional; how it was run: as §2
[30] = system: Streptococcus pneumoniae; test: Antibacterial activity against quinolone-resistant Streptococcus pneumoniae 379 by microdilution method; type: functional; how it was run: as §2
[31] = system: Streptococcus pneumoniae; test: Antibacterial activity against multidrug-resistant Streptococcus pneumoniae 933 by microdilution method; type: functional; how it was run: as §2
[32] = system: Streptococcus pneumoniae; test: Antibacterial activity against Streptococcus pneumoniae 1195 ATCC 49619 by microdilution method; type: functional; how it was run: as §2
[33] = system: Streptococcus pyogenes; test: Antibacterial activity against Streptococcus pyogenes 723 by microdilution method; type: functional; how it was run: as §2
[34] = system: Streptococcus agalactiae; test: Antibacterial activity against Streptococcus agalactiae 2033 by microdilution method; type: functional; how it was run: as §2
[35] = system: Moraxella catarrhalis; test: Antibacterial activity against Moraxella catarrhalis 557 by microdilution method; type: functional; how it was run: as §2
[36] = system: Haemophilus influenzae; test: Antibacterial activity against ampicillin-resistant Haemophilus influenzae 1742 by microdilution method; type: functional; how it was run: as §2
[37] = system: Haemophilus influenzae; test: Antibacterial activity against Haemophilus influenzae 1224 ATCC 49247 by microdilution method; type: functional; how it was run: as §2
[38] = system: Haemophilus parainfluenzae; test: Antibacterial activity against Haemophilus parainfluenzae 2319 ATCC 7901 by microdilution method; type: functional; how it was run: as §2
[39] = system: Escherichia coli; test: Antibacterial activity against Escherichia coli 102 ATCC 25922 by microdilution method; type: functional; how it was run: as §2
[40] = system: Escherichia coli; test: Antibacterial activity against extended spectrum beta-lactamase-producing Escherichia coli 2269 by microdilution method; type: functional; how it was run: as §2
[41] = system: Klebsiella pneumoniae; test: Antibacterial activity against Klebsiella pneumoniae 2239 by microdilution method; type: functional; how it was run: as §2
[42] = system: Klebsiella pneumoniae; test: Antibacterial activity against ampicillin beta-lactamase, multidrug-resistant Klebsiella pneumoniae 2262 by microdilution method; type: functional; how it was run: as §2
[43] = system: Serratia marcescens; test: Antibacterial activity against Serratia marcescens 1635 by microdilution method; type: functional; how it was run: as §2

Work on Oc1cc(Cl)cc(Cl)c1-n1cc(Cl)c(Cl)c1Cl [NEOPYRROLOMYCIN C] yielded an MIC90 [1] of 16 µg/mL (≈ 48.3 µM), an MIC90 [2] of 16 µg/mL (≈ 48.3 µM) and an MIC90 [3] of 16 µg/mL (≈ 48.3 µM). It also gave an MIC90 [4] of 1 µg/mL (≈ 3.02 µM), an MBC [5] of 8 µg/mL (≈ 24.1 µM) and an MIC90 [5] of 2 µg/mL (≈ 6.03 µM). It also gave an MIC90 [6] of 2 µg/mL (≈ 6.03 µM), an MIC90 [7] of 32 µg/mL (≈ 96.6 µM) and an MIC90 [8] of 8 µg/mL (≈ 24.1 µM). The MIC90 [9] was 2 µg/mL (≈ 6.03 µM), the Activity [10] was “Active” and the CC90 [11] was 43 µg/mL (≈ 130 µM).
O=C(O)c1cn(C2CC2)c2cc(N3CCNCC3)c(F)cc2c1=O [CIPROFLOXACIN] gave an MIC90 [12] of 1 µg/mL (≈ 3.02 µM), an MIC90 [13] of over 2 µg/mL and an MIC90 [14] of over 2 µg/mL. The MIC90 [15] was over 2 µg/mL, the MIC90 [16] was over 2 µg/mL and the MIC90 [17] was over 2 µg/mL. The MIC90 [18] was over 2 µg/mL, the MIC90 [19] was over 2 µg/mL and the MIC90 [20] was 0.25 µg/mL (≈ 0.754 µM). For the same molecule, the MIC90 [21] was over 2 µg/mL, the MIC90 [22] was 0.5 µg/mL (≈ 1.51 µM) and the MIC90 [23] was over 2 µg/mL. The MIC90 [24] was over 2 µg/mL, the MIC90 [25] was over 2 µg/mL and the MIC90 [26] was over 2 µg/mL. It also gave an MIC90 [27] of over 2 µg/mL, an MIC90 [28] of 1 µg/mL (≈ 3.02 µM) and an MIC90 [29] of over 2 µg/mL. It also gave an MIC90 [30] of over 2 µg/mL, an MIC90 [31] of 2 µg/mL (≈ 6.04 µM) and an MIC90 [32] of 1 µg/mL (≈ 3.02 µM). The MIC90 [33] was 0.5 µg/mL (≈ 1.51 µM), the MIC90 [34] was 1 µg/mL (≈ 3.02 µM) and the MIC90 [35] was 0.03 µg/mL (≈ 0.0905 µM). The MIC90 [36] was 0.008 µg/mL (≈ 0.0241 µM), the MIC90 [37] was 0.15 µg/mL (≈ 0.453 µM) and the MIC90 [38] was 0.15 µg/mL (≈ 0.453 µM). It also gave an MIC90 [39] of 0.008 µg/mL (≈ 0.0241 µM), an MIC90 [40] of over 2 µg/mL and an MIC90 [41] of 0.03 µg/mL (≈ 0.0905 µM). For the same molecule, the MIC90 [42] was over 2 µg/mL and the MIC90 [43] was 0.06 µg/mL (≈ 0.181 µM).
